The list is not random: actives were taken first. Their share in the collection is about 3.1%.
MEKK2 mut-MEK5 = signal of MEK5 binding to mutant human MEKK2 PB1 domain. actives 0.35% (n = 290,000). percent response, % at 10 µM. bead flow cytometry, Alexa488-MEK5 binding to MEKK2 mutant; in the data active = percent response above about 24%, passing the limit was not always enough
MEKK3 PB1 HTS = raises or lowers MEK5 binding to the human MEKK3 PB1 domain. binding response (% of control), % at 10 µM. bead-based flow cytometry, Alexa488-MEK5 binding to MEKK3; actives lie on both sides; 0 = blocked by unlabeled MEK5, 100 = vehicle. Q99759. actives 1.4% (n = 290,000);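 active = binding response more than 3 SD above or below the average of its plate-row segment, actives on both sides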;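 also: Alexa488 bead fluorescence after subtracting the streptavidin-only scavenger bead signal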
MEKK2wt PB1 HTS = raises or lowers MEK5 binding to wildtype human MEKK2 PB1 domain; bead flow cytometry, Alexa488-MEK5 binding to MEKK2 WT; actives lie on both sides; Q9Y2U5; AID 1531; binding response (% of control), % at 10 µM; actives 1.1% (n = 290,000); in the data active = binding response below about 67% or above about 130%
Apaf1 inhib = human Apaf-1 inhibition; inhibition, % at 20 µM; O14727; reconstituted apoptosome caspase-3 activity, DEVD-Rh110 fluorescence; actives 0.71% (n = 330,000); active = inhibition of at least 40% at 20 µM;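 also: plate controls were DMSO wells for no effect and DEVD-CHO caspase inhibitor wells for full effect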
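Material: reconstituted apoptosome with Apaf-1, cytochrome c, caspase-9, procaspase-3, dATP. Technique: Rh110 fluorescence intensity. Buffer or medium: pH 7.5 Hepes buffer with CHAPS, BSA, DTT. Times: 30 min plus 50 min, RT.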
UBC13 polyUb = blocks human UBC13 polyubiquitin chain formation | inhibition, % at 20 µM | P61088 | TR-FRET | AID 485273 | actives 0.47% (n = 330,000); in the data active = inhibition above about 45%, passing the limit was not always enough
Target sequence (P61088 whole entry, looked up): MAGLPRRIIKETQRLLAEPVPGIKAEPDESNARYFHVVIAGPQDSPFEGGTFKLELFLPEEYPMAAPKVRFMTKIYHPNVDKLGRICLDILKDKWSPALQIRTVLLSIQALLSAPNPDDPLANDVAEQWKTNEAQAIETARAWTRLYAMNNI
PREPL inh = inhibits the human prolyl oligopeptidase-like enzyme; recombinant PREPL, fluorescence polarization activity-based probe; inhibition, % at 5.96 µM; actives 0.68% (n = 320,000); in the data active = inhibition above about 43%;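 also: 0% = enzyme with DMSO and 100% = wells lacking enzyme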
MEKK2wt confirm = raises or lowers MEK5 binding to wildtype human MEKK2, retest | shares compounds with MEKK3 PB1 HTS | bead flow cytometry, Alexa488-MEK5 binding to MEKK2 WT; actives lie on both sides | binding response (% of control), % at 10 µM | actives 2.4% (n = 5,900) | AID 1892; in the data active = binding response below about 16% or above about 210%; inactive = in between
MEKK2mut confirm = signal of MEK5 binding to mutant human MEKK2, retest. shares compounds with MEKK3 PB1 HTS. bead flow cytometry, Alexa488-MEK5 binding to MEKK2 mutant. percent response, % at 10 µM. actives 2% (n = 5,900). AID 1893; in the data active = percent response mostly above about 71%, no sharp cut-off; inactive = mostly below about 38%;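 also: higher means compound restores mutant binding toward wildtype level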
MEKK3-MEK5 inh = confirmation of inhibitors of MEK5 binding to human MEKK3; shares compounds with MEKK3 PB1 HTS; bead flow cytometry, Alexa488-MEK5 binding to MEKK3; stronger effect = lower value; binding response (% of control), % at 10 µM; actives 1.8% (n = 5,900); AID 1894;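 active = binding response below 72% of control, or above a set upper limit, though filed actives all read lower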;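 also: 100% = DMSO only wells and 0% = binding blocked by excess unlabeled MEK5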
* marks the source's active call; other numbers are inactive results; / = no result given; [ ] = another dose, or the depositor's remark.

SMILES	MEKK2 mut-MEK5	MEKK3 PB1 HTS	MEKK2wt PB1 HTS	Apaf1 inhib	UBC13 polyUb	PREPL inh	MEKK2wt confirm	MEKK2mut confirm	MEKK3-MEK5 inh
COc1ccc(/C=N/NC(=O)c2ccc(O)cc2O)cc1CSc1ccccn1	0	136*	103	-8	21	-2	97	-2	100
CC1(C)CC(=O)C=C(NCC(=O)O)C1	-3	90	92	-8	-2	8	/	/	/
Cc1nc2ccc(NC(=O)c3cccnc3)cc2s1	-13	50*[inhibitor]	60	-26	1	9	105	7	104
CSCCC(NC(=O)c1ccc([N+](=O)[O-])cc1Cl)C(=O)OC1CCCCC1=O (centres undefined)	8	103	110	-4	5	12	/	/	/
CC(C)CCn1c(Br)nc2c1c(=O)n(CC(N)=O)c(=O)n2C	-15	2.0*[inhibitor]	2.0*[inhibitor]	7	-3	11	99	-3	99
O=C(NCCc1ccncc1)c1ccc2nc(Cc3cccc(Cl)c3)oc2c1	8	102	105	0	7	-4	/	/	/
COc1ccc(CC(=O)Oc2ccc(F)cc2)cc1	1	102	105	6	4	7	/	/	/
CCOC(=O)CC1C(=O)NCCN1c1nc2c(C)cccn2c(=O)c1/C=C1\SC(=S)N(CC(C)C)C1=O (centres undefined)	-1	97	70	/	/	/	/	/	/
CC(=O)Nc1ccc(S(=O)(=O)NCc2ccc3[nH]c(C)cc3c2)cc1	-9	80*[inhibitor]	72*[inhibitor]	1	15	-1	83	2	94
COC(=O)/C=C/CC(C)OS(N)(=O)=O (centres undefined)	7	98	152*	6	-4	4	96	-7	90
Cc1cnn(Cc2cccnc2)c1N	0	110	111	-27	23	-2	/	/	/
CCOc1ccc(N=C(/C(C(=O)C(=O)N2CCOCC2)=C(/O)c2ccccc2)c2ccccc2)cc1	-37	49*[inhibitor]	78	-13	-12	-5	91	-9	98
COC(=O)C(CC(C)C)NC(=O)c1cccs1 (centres undefined)	-1	129*	108	-14	-7	1	95	-3	98
Cc1ccc(Cn2cc(S(=O)(=O)c3ccc(Cl)cc3)c(=O)c3cc(F)ccc32)cc1	0	132*	102	12	5	16	95	-8	102
O=C(NNC(=S)Nc1ccccc1)c1ccccc1[N+](=O)[O-]	-18	5.0*[inhibitor]	7.0*[inhibitor]	2	-2	1	109	3	103
O=C(Cc1cccs1)Nc1nc2c(s1)CCCC2	-19	51*[inhibitor]	64	1	-1	4	100	-2	96
Cc1cccc(OCCCC(=O)NCCc2ccccc2)c1	0	137*	108	12	-14	-14	105	4	104
O=C1/C(=C\c2ccc(-c3ccccc3Cl)o2)SC(=S)N1CC1CCCO1 (centres undefined)	-28	60*[inhibitor]	35*[inhibitor]	5	-99	10	40	-24	82
COc1cccc(C(=O)COC(=O)CCCC(=O)NC2CCCCC2)c1	2	101	103	2	-1	6	/	/	/
O=C(N/N=C/c1cccnc1)c1ccccc1[N+](=O)[O-]	-2	58*[inhibitor]	88	-6	0	10	99	-4	99
CCN(CC(=O)Nc1c(F)cccc1F)C(=O)COc1ccc2c(C)cc(=O)oc2c1	-14	41*[inhibitor]	44*[inhibitor]	-8	0	8	96	-6	100
O=c1c2cc(N3CCOCC3)ccc2[nH]c(=S)n1Cc1ccccn1	0	103	94	3	4	20	/	/	/
CC(CN1CCOCC1)C(=O)O (centres undefined)	11	126*	127	2	-1	0	97	-2	101
CCOCC(=O)N1CCN(c2ccccc2OC)CC1	53*	103	123	6	4	9	100	-5	100
CC[C@]12c3[nH]c4ccc(OC)cc4c3CCN1C(=O)C(CC(=O)NCC13CC4CC(CC(C4)C1)C3)C[C@@H]2C(=O)N1CCN(C(=O)c2ccco2)CC1 (some centres undefined)	/	/	/	36	/	/	/	/	/
SMILES	MEKK2 mut-MEK5	MEKK3 PB1 HTS	MEKK2wt PB1 HTS	Apaf1 inhib	UBC13 polyUb	PREPL inh	MEKK2wt confirm	MEKK2mut confirm	MEKK3-MEK5 inh
O=C(CCC(=O)N1CCN(S(=O)(=O)c2ccccc2Cl)CC1)c1ccccc1	/	/	/	-1	2	/	/	/	/
O=C(Nc1cc(Cl)ccn1)C1(c2ccccc2)CC1(Cl)Cl (centres undefined)	-2	101	99	24	4	-14	/	/	/
Cc1ccc(-c2cc3ccccc3nc2N2CCOCC2)cc1	-9	75*[inhibitor]	85	14	15	-6	106	3	109
OC(COC(c1ccc(Cl)cc1)c1ccc(Cl)cc1)CN1CCc2ccccc2C1 (centres undefined)	14	110	164*	11	23	8	203	63	113
O=C(CN1CCN(S(=O)(=O)c2ccccc2)CC1)Nc1ccccc1Cl	6	106	107	18	3	-36	/	/	/
COc1ccc(NC(=O)CSc2n[nH]c(=O)n2C2CC2)cc1OC	/	/	/	0	-5	0	/	/	/
COCCNCC1C(Oc2ccc(Cl)cc2)C(=O)N1c1ccccc1C (centres undefined)	0	123	112	-2	-5	11	/	/	/
CN(C(=O)c1ccccc1Cl)c1ccccc1C(=O)NCCc1ccccc1	5	106	102	4	-2	1	/	/	/
O=C(NC(=S)Nc1ccccc1F)C1CCCCC1	6	105	106	11	-2	-4	/	/	/
CCOc1ccc(S(=O)(=O)Nc2cc(SCC(=O)O)c(O)c3ccccc23)cc1	7	107	105	/	/	/	/	/	/
N#CCSc1ccccc1NC(=O)COC(=O)CCNC(=O)c1ccc([N+](=O)[O-])cc1	/	/	/	7	-5	/	/	/	/
COc1cccc(CNCCc2c[nH]c3ccccc23)c1OCc1ccccc1	58*	104	165*	2	39	-36	148	15	105

Bioassay records as filed in PubChem BioAssay.
